Reference: ChEMBL document CHEMBL1150128, “New antioxidant hydroquinone derivatives from the algicolous marine fungus Acremonium sp” (J Nat Prod, 2002)
Activity calls are given as the source filed them. The calls are words filed in the database; no cut-off is given here.

system: Radical scavenging activity; assay: Antioxidant activity assessed as DPPH free radical scavenging activity at 50 ug/mL; assay type: functional
In short: (§1)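 Ethanolic sample (1 mg/mL stock) is mixed with DPPH (1 mM stock) in EtOH, shaken briefly, and held at room temperature in the dark for 30 min. Radical scavenging is read as absorbance at 517 nm of sample versus control. Results are reported at the listed concentrations in µg/mL.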

Compared with C=C(C)C1Cc2c(O)ccc(O)c21 (centres undefined), C=C(C)C1Cc2c(O)ccc(O[C@@H]3O[C@H](CO)[C@@H](O)[C@H](O)[C@H]3O)c21 (some centres undefined) is lower in Activity: 90% for the first, 27.7% for the second.

Going from OC[C@H]1O[C@@H](Oc2ccc(O)cc2)[C@H](O)[C@@H](O)[C@@H]1O to CC1(C)Oc2ccc(O)cc2CC1O (centres undefined), the Activity rises from 23.5% to 85.1%.

Compared with COC(=O)C(CCC(=O)O)=C(C)C, CC(C)=C(CCC(=O)O)C(=O)O is lower in Activity: 3.4% for the first, -0.5% for the second.

First: CC(C)(O)C1Cc2cc(O)ccc2O1 (centres undefined)
Second: CC(C)(O)C(O)Cc1cc(O)ccc1O (centres undefined)
The Activity of the first is lower: 89.1% for the first, 90.7% for the second.

First: Cc1cc(C(C)(C)C)c(O)c(C(C)(C)C)c1
Second: COC(=O)CCC(C(=O)O)=C(C)C
The Activity of the first is higher: 41.1% for the first, 3.4% for the second.

With C=C(C)C(CCC(=O)OC)C(=O)O (centres undefined) the Activity was 3.4%.

system: Radical scavenging activity; assay: Antioxidant activity assessed as DPPH free radical scavenging activity at 5 ug/mL; assay type: functional; in short: as §1

Compared with C=C(C)C1Cc2c(O)ccc(O)c21 (centres undefined), C=C(C)C1Cc2c(O)ccc(O[C@@H]3O[C@H](CO)[C@@H](O)[C@H](O)[C@H]3O)c21 (some centres undefined) is lower in Activity: 26% for the first, 5.6% for the second.

Going from OC[C@H]1O[C@@H](Oc2ccc(O)cc2)[C@H](O)[C@@H](O)[C@@H]1O to CC1(C)Oc2ccc(O)cc2CC1O (centres undefined), the Activity rises from 1.9% to 25.7%.

Going from CC(C)(O)C1Cc2cc(O)ccc2O1 (centres undefined) to Cc1cc(C(C)(C)C)c(O)c(C(C)(C)C)c1, the Activity falls from 35.3% to 6%.

system: not listed separately; assay: Antioxidant activity assessed as inhibition of linolenic acid peroxidation at 37 ug/mL by TBARS assay; assay type: functional
In short: (§2)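 Linolenic acid methyl ester (70 mM stock in EtOH) is oxidized with sample (1 or 0.2 mg/mL ethanolic stock) in 50 mM phosphate buffer pH 7.2 with SDS and FeSO4 in 0.025 M HCl. Incubation is 50 °C for 30 min, then covered at 60 °C for 30 min, then room temperature for 4 min. Readout is A532 minus A600, with % inhibition calculated against sample blank, control and blank.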

First: C=C(C)C1Cc2c(O)ccc(O)c21 (centres undefined)
Second: CC(C)(O)C(O)Cc1cc(O)ccc1O (centres undefined)
The inhibition of the first is higher: 35.5% for the first, 16.6% for the second.

Compared with CC1(C)Oc2ccc(O)cc2CC1O (centres undefined), CC(C)(O)C1Cc2cc(O)ccc2O1 (centres undefined) is higher in inhibition: 9.2% for the first, 15.9% for the second.

For Cc1cc(C(C)(C)C)c(O)c(C(C)(C)C)c1, the inhibition was 43.9%.

system: not listed separately; assay: Antioxidant activity assessed as inhibition of linolenic acid peroxidation at 7.4 ug/mL by TBARS assay; assay type: functional; in short: as §2

Going from C=C(C)C1Cc2c(O)ccc(O)c21 (centres undefined) to CC(C)(O)C(O)Cc1cc(O)ccc1O (centres undefined), the inhibition falls from 13.9% to 2%.

Compared with COC(=O)C(CCC(=O)O)=C(C)C, CC(C)=C(CCC(=O)O)C(=O)O is lower in inhibition: -8.6% for the first, -9% for the second.

Compared with CC1(C)Oc2ccc(O)cc2CC1O (centres undefined), Cc1cc(C(C)(C)C)c(O)c(C(C)(C)C)c1 is higher in inhibition: -9.8% for the first, 36.2% for the second.

COC(=O)CCC(C(=O)O)=C(C)C and C=C(C)C(CCC(=O)OC)C(=O)O (centres undefined) are the same in inhibition: -8.6% for the first, -8.6% for the second.

molecular target: Tyrosine-protein kinase Lck (Homo sapiens) (UniProt P06239); assay: Inhibition of p56lck by ELISA
Sequence (P06239 2-509 limits assumed): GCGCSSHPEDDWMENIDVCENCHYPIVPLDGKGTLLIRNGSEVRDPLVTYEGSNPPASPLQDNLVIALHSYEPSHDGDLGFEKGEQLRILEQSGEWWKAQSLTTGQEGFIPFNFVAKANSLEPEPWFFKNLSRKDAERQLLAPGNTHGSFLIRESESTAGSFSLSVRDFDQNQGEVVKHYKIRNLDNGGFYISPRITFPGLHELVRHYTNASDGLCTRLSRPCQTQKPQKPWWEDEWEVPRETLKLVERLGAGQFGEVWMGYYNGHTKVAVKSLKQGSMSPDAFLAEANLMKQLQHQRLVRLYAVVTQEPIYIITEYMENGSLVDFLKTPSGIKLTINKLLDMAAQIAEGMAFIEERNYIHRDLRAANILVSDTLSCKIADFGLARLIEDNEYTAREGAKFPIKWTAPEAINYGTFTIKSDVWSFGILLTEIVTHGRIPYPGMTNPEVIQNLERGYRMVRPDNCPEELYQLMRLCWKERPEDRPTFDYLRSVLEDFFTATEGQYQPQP

In the case of C=C(C)C1Cc2c(O)ccc(O)c21 (centres undefined), the Activity is reported as “inactive”.
In the case of CC1(C)Oc2ccc(O)cc2CC1O (centres undefined), the Activity is reported as “inactive”.
In the case of CC(C)(O)C1Cc2cc(O)ccc2O1 (centres undefined), the Activity is reported as “inactive”.
For CC(C)=C(CCC(=O)O)C(=O)O, the Activity was “inactive”.
In the case of C=C(C)C1Cc2c(O)ccc(O[C@@H]3O[C@H](CO)[C@@H](O)[C@H](O)[C@H]3O)c21 (some centres undefined), the Activity is reported as “inactive”.

molecular target: Human immunodeficiency virus type 1 reverse transcriptase (Human immunodeficiency virus 1) (UniProt Q72547); assay: Inhibition of HIV1 reverse transcriptase by ELISA

In the case of C=C(C)C1Cc2c(O)ccc(O)c21 (centres undefined), the Activity is reported as “inactive”.
In the case of CC1(C)Oc2ccc(O)cc2CC1O (centres undefined), the Activity is reported as “inactive”.
For CC(C)(O)C1Cc2cc(O)ccc2O1 (centres undefined), the Activity was “inactive”.
For CC(C)=C(CCC(=O)O)C(=O)O, the Activity was “inactive”.
In the case of C=C(C)C1Cc2c(O)ccc(O[C@@H]3O[C@H](CO)[C@@H](O)[C@H](O)[C@H]3O)c21 (some centres undefined), the Activity is reported as “inactive”.

system: Radical scavenging activity; assay: Antioxidant activity assessed as DPPH free radical scavenging activity at 100 ug/mL; assay type: functional; in short: as §1

Going from C=C(C)C1Cc2c(O)ccc(O)c21 (centres undefined) to C=C(C)C1Cc2c(O)ccc(O[C@@H]3O[C@H](CO)[C@@H](O)[C@H](O)[C@H]3O)c21 (some centres undefined), the Activity falls from 90% to 43%.

Going from OC[C@H]1O[C@@H](Oc2ccc(O)cc2)[C@H](O)[C@@H](O)[C@@H]1O to CC1(C)Oc2ccc(O)cc2CC1O (centres undefined), the Activity rises from 52.6% to 89.1%.

First: COC(=O)C(CCC(=O)O)=C(C)C
Second: CC(C)=C(CCC(=O)O)C(=O)O
The Activity of the first is higher: 10.3% for the first, 3.8% for the second.

Going from CC(C)(O)C1Cc2cc(O)ccc2O1 (centres undefined) to CC(C)(O)C(O)Cc1cc(O)ccc1O (centres undefined), the Activity falls from 90.2% to 89.9%.

Compared with Cc1cc(C(C)(C)C)c(O)c(C(C)(C)C)c1, COC(=O)CCC(C(=O)O)=C(C)C is lower in Activity: 63.8% for the first, 10.3% for the second.

Work on C=C(C)C(CCC(=O)OC)C(=O)O (centres undefined) yielded an Activity of 10.3%.

system: Radical scavenging activity; assay: Antioxidant activity assessed as DPPH free radical scavenging activity at 25 ug/mL; assay type: functional; in short: as §1

First: C=C(C)C1Cc2c(O)ccc(O)c21 (centres undefined)
Second: C=C(C)C1Cc2c(O)ccc(O[C@@H]3O[C@H](CO)[C@@H](O)[C@H](O)[C@H]3O)c21 (some centres undefined)
The Activity of the first is higher: 85.5% for the first, 17.5% for the second.

Going from OC[C@H]1O[C@@H](Oc2ccc(O)cc2)[C@H](O)[C@@H](O)[C@@H]1O to CC1(C)Oc2ccc(O)cc2CC1O (centres undefined), the Activity rises from 18.3% to 72.9%.

Going from CC(C)(O)C1Cc2cc(O)ccc2O1 (centres undefined) to CC(C)(O)C(O)Cc1cc(O)ccc1O (centres undefined), the Activity rises from 85.8% to 90.2%.

For Cc1cc(C(C)(C)C)c(O)c(C(C)(C)C)c1, the Activity was 24.2%.

system: Radical scavenging activity; assay: Antioxidant activity assessed as DPPH free radical scavenging activity at 500 ug/mL; assay type: functional; in short: as §1

Compared with C=C(C)C1Cc2c(O)ccc(O)c21 (centres undefined), C=C(C)C1Cc2c(O)ccc(O[C@@H]3O[C@H](CO)[C@@H](O)[C@H](O)[C@H]3O)c21 (some centres undefined) is lower in Activity: 90.1% for the first, 79.9% for the second.

First: OC[C@H]1O[C@@H](Oc2ccc(O)cc2)[C@H](O)[C@@H](O)[C@@H]1O
Second: CC1(C)Oc2ccc(O)cc2CC1O (centres undefined)
The Activity of the first is lower: 78.6% for the first, 89.9% for the second.

First: COC(=O)C(CCC(=O)O)=C(C)C
Second: CC(C)=C(CCC(=O)O)C(=O)O
The Activity of the first is higher: 35.1% for the first, 15.3% for the second.

First: CC(C)(O)C1Cc2cc(O)ccc2O1 (centres undefined)
Second: CC(C)(O)C(O)Cc1cc(O)ccc1O (centres undefined)
The Activity of the first is higher: 90.4% for the first, 82.9% for the second.

Going from Cc1cc(C(C)(C)C)c(O)c(C(C)(C)C)c1 to COC(=O)CCC(C(=O)O)=C(C)C, the Activity falls from 89.8% to 35.1%.

With C=C(C)C(CCC(=O)OC)C(=O)O (centres undefined) the Activity was 35.1%.
